Laboratory results taken from ChEMBL document CHEMBL4665761, “Optimizing the Benefit/Risk of Acetyl-CoA Carboxylase Inhibitors through Liver Targeting” (J Med Chem, 2020).

Assays:
[1] = Half life in cynomolgus monkey plasma at 5 mg/kg, po tris(hydroxymethyl)aminomethane (tris) salt form of compound and measured up to 24 hrs by LC/MS-MS analysis; type: ADME, organism-based, Macaca fascicularis
Method in brief: (§1)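 Cynomolgus monkeys dosed 1 mg/kg IV as the tris salt in 2% N-methylpyrrolidone/98% sulfobutylether-β-cyclodextrin (12.5%) in 50 mM TRIS, pH 8.0, or PO as the tris salt. Plasma was analysed by LC-MS/MS, n = 2. CL = IV dose/AUC; Vss = dose/(AUC × elimination rate constant); Cmax taken from observed data.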

[2] = Cmax in Wistar-Hannover rat plasma at 5 mg/kg, po tris(hydroxymethyl)aminomethane (tris) salt form of compound and measured up to 24 hrs by LC/MS-MS analysis; type: ADME, organism-based; set-up: route oral, dose 5 mg/kg, time <=24
[3] = Aqueous solubility of compound at pH 6.5 using tris(hydroxymethyl)aminomethane (tris) salt form of compound; type: physicochemical; details: buffer
[4] = Ratio of drug uptake in cynomolgus monkey liver to plasma at 1 mg/kg, iv tris(hydroxymethyl)aminomethane (tris) salt form of compound after 6 hrs by LC/MS-MS analysis; type: ADME, organism-based, Macaca fascicularis; details: liver and plasma
Method in brief: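 Cynomolgus monkeys (n = 2) given 1 mg/kg IV as the tris salt in 2% N-methylpyrrolidone/98% sulfobutylether-β-cyclodextrin (12.5%) in 50 mM TRIS pH 8.0. Liver and plasma taken 6 h post-dose.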

[5] = Ratio of drug uptake in cynomolgus monkey unbound liver to plasma concentration at 1 mg/kg, iv tris(hydroxymethyl)aminomethane (tris) salt form of compound after 6 hrs by LC/MS-MS analysis; type: ADME, organism-based, Macaca fascicularis; details: other tissue
Method in brief: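 Cynomolgus monkeys (n = 2) given a single IV dose as tris salt in 2% N-methylpyrrolidone / 98% sulfobutylether-betacyclodextrin (12.5%) in 50 mM TRIS buffer, pH 8.0. Plasma and liver sampled 6 h post-dose. Total concentrations converted to unbound using equilibrium-dialysis fu in plasma and liver. Ratio taken as mean free liver over free plasma concentration.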

[6] = Half life in Wistar-Hannover rat plasma at 5 mg/kg, po tris(hydroxymethyl)aminomethane (tris) salt form of compound and measured up to 24 hrs by LC/MS-MS analysis; type: ADME, organism-based
[7] = Drug uptake in cynomolgus monkey assessed as plasma concentration at 1 mg/kg, iv tris(hydroxymethyl)aminomethane (tris) salt form of compound after 6 hrs by LC/MS-MS analysis; type: ADME, organism-based, Macaca fascicularis
Method in brief: (§2)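 Monkeys, n = 2, given 1 mg/kg IV as the tris salt in 2% N-methylpyrrolidone/98% sulfobutylether-β-cyclodextrin (12.5%) in 50 mM TRIS, pH 8.0. Plasma and liver concentrations were taken 6 h post-dose.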

[8] = Oral bioavailability in cynomolgus monkey plasma at 5 mg/kg using tris(hydroxymethyl)aminomethane (tris) salt form of compound and measured up to 24 hrs by LC/MS-MS analysis; type: ADME, organism-based, Macaca fascicularis
Method in brief: (§3)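 Plasma concentration–time data, n = 2, averaged. Cmax and Tmax read directly from the data. AUC0–24 by the linear trapezoidal rule. F calculated as dose-normalized AUC PO/IV.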

[9] = Cmax in cynomolgus monkey plasma at 5 mg/kg, po tris(hydroxymethyl)aminomethane (tris) salt form of compound and measured up to 24 hrs by LC/MS-MS analysis; type: ADME, organism-based, Macaca fascicularis; set-up: route oral, dose 5 mg/kg, time <=24; method in brief: as §1
[10] = AUC (0 to 24 hrs) in cynomolgus monkey plasma at 5 mg/kg, po tris(hydroxymethyl)aminomethane (tris) salt form of compound and measured up to 24 hrs by LC/MS-MS analysis; type: ADME, organism-based, Macaca fascicularis; set-up: route oral, dose 5 mg/kg, time <=24
Method in brief: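 Cynomolgus monkeys received an oral dose. AUC0–24 came from plasma concentration–time data by the linear trapezoidal rule, averaged for n = 2.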

[11] = AUC (0 to 24 hrs) in Wistar-Hannover rat plasma at 5 mg/kg, po tris(hydroxymethyl)aminomethane (tris) salt form of compound and measured up to 24 hrs by LC/MS-MS analysis; type: ADME, organism-based; set-up: route oral, dose 5 mg/kg, time <=24
Method in brief: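 Male Wistar-Hannover rats (240–350 g), housed singly after 1 week of acclimation, were dosed orally. AUC0–24 came from plasma concentration–time data by the linear trapezoidal rule, averaged for n = 2. Lower detection limit was 1 ng/mL.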

[12] = Aqueous solubility of compound at pH 7.4 using tris(hydroxymethyl)aminomethane (tris) salt form of compound; type: physicochemical; details: buffer
[13] = Tmax in Wistar-Hannover rat plasma at 5 mg/kg, po tris(hydroxymethyl)aminomethane (tris) salt form of compound and measured up to 24 hrs by LC/MS-MS analysis; type: ADME, organism-based; method in brief: as §3
[14] = Oral bioavailability in Wistar-Hannover rat plasma at 5 mg/kg tris(hydroxymethyl)aminomethane (tris) salt form of compound and measured up to 24 hrs by LC/MS-MS analysis; type: ADME, organism-based; method in brief: as §3
[15] = Aqueous solubility of compound at pH 1.2 using tris(hydroxymethyl)aminomethane (tris) salt form of compound; type: physicochemical; details: buffer
[16] = Drug uptake in cynomolgus monkey liver at 1 mg/kg, iv tris(hydroxymethyl)aminomethane (tris) salt form of compound after 6 hrs by LC/MS-MS analysis; type: ADME, organism-based, Macaca fascicularis; details: read-out: Drug uptake; method in brief: as §2
[17] = Tmax in cynomolgus monkey plasma at 5 mg/kg, po tris(hydroxymethyl)aminomethane (tris) salt form of compound and measured up to 24 hrs by LC/MS-MS analysis; type: ADME, organism-based, Macaca fascicularis; method in brief: as §3

- half-life [1]: 11 h
- Cmax [2]: 390 ng/mL
- solubility [3]: 3.98 mM
- Kp at 6 h [4]: 15
- Ratio [5]: 230
- half-life [6]: 5.6 h
- concentration at 6 h [7]: 88 ng/mL
- bioavailability [8]: 52%
- Cmax [9]: 5780 ng/mL
- AUC(0-t) [10]: 36200 ng·h/mL
- AUC(0-t) [11]: 2490 ng·h/mL
- solubility [12]: 4.77 mM
- Tmax [13]: 0.54 h
- bioavailability [14]: 48%
- solubility [15]: 1.32 mM
- concentration at 6 h [16]: 1300 ng/mL
- Tmax [17]: 1.13 h
Compound: COc1cc(C(=O)N2CCC3(CC2)CC(=O)c2c(cnn2C(C)C)C3)cc(-c2ccc(C(=O)O)cc2)n1.NC(CO)(CO)CO [CLESACOSTAT TROMETHAMINE]
